Data reported in ChEMBL document CHEMBL4118097, “Selective Inhibitors of Dual Leucine Zipper Kinase (DLK, MAP3K12) with Activity in a Model of Alzheimer's Disease” (J Med Chem, 2017).

Key:
[1] = molecular target: Serine/threonine-protein kinase DCLK2 (Homo sapiens) (UniProt Q8N568); assay: Inhibition of full length recombinant GST-tagged human DCAMKL2 expressed in baculovirus expression system at 1 uM by FRET assay relative to control
[2] = molecular target: Mitogen-activated protein kinase kinase kinase 8 (Homo sapiens) (UniProt P41279); assay: Inhibition of recombinant GST-tagged human Cot catalytic domain (30 to 397 residues) expressed in baculovirus expression system at 1 uM by FRET assay relative to control
[3] = molecular target: Serine/threonine-protein kinase B-raf (Homo sapiens) (UniProt P15056); assay: Inhibition of B-Raf (unknown origin) at 1 uM by FRET assay relative to control
Sequence of Serine/threonine-protein kinase B-raf (Homo sapiens) (P15056 whole entry): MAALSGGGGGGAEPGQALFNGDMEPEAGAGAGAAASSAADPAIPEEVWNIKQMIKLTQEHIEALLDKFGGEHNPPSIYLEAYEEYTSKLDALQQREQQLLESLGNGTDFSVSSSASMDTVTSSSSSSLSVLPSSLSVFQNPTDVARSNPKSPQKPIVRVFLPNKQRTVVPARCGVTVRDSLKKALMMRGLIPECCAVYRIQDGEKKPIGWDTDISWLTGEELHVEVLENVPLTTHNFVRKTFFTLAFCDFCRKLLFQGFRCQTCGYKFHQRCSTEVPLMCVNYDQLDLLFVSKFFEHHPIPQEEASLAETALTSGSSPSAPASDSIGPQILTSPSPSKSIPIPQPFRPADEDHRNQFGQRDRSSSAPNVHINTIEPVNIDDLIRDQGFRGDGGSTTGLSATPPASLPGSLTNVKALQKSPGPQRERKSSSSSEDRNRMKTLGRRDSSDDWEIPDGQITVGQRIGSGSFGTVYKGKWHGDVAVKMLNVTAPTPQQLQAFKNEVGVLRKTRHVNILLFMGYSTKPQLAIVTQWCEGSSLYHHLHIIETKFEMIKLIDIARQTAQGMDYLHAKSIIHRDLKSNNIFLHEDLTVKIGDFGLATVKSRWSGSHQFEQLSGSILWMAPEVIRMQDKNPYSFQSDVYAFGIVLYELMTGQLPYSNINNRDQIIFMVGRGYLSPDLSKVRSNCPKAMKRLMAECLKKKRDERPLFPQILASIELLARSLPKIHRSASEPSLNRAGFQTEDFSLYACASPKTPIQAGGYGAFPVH

[4] = molecular target: Mitogen-activated protein kinase kinase kinase 5 (Homo sapiens) (UniProt Q99683); assay: Inhibition of recombinant full length GST-tagged human ASK1 expressed in baculovirus expression system at 1 uM by FRET assay relative to control
How it was run: (§1)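 Single-concentration screen at 1 μM in Life Technologies SelectScreen, across a 220-kinase panel. Z′-LYTE format measures phosphorylation of a labeled peptide by FRET. Results are reported as percent inhibition.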

[5] = molecular target: LIM domain kinase 1 (Homo sapiens) (UniProt P53667); assay: Inhibition of recombinant His-tagged human LIMK1 catalytic domain (285 to 638 residues) expressed in baculovirus expression system at 1 uM by FRET assay relative to control
How it was run: (§2)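 Single-point screen at 1 μM compound in a 220-kinase panel run by Life Technologies (SelectScreen). Z′-LYTE format: phosphorylation of a labeled peptide substrate read by FRET. Values are reported as percent inhibition.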

[6] = molecular target: Tyrosine-protein kinase ITK/TSK (Homo sapiens) (UniProt Q08881); assay: Inhibition of recombinant full length GST-tagged human ITK cytoplasmic domain (473 to end residues) expressed in baculovirus expression system at 1 uM by FRET relative to control; how it was run: as §1
[7] = molecular target: Insulin-like growth factor 1 receptor (Homo sapiens) (UniProt P08069); assay: Inhibition of recombinant His-tagged human IGF1R cytoplasmic domain (960 to 1397 residues) expressed in baculovirus expression system at 1 uM by FRET relative to control; how it was run: as §2
Sequence of Insulin-like growth factor 1 receptor (Homo sapiens) (P08069 31-736 limits assumed): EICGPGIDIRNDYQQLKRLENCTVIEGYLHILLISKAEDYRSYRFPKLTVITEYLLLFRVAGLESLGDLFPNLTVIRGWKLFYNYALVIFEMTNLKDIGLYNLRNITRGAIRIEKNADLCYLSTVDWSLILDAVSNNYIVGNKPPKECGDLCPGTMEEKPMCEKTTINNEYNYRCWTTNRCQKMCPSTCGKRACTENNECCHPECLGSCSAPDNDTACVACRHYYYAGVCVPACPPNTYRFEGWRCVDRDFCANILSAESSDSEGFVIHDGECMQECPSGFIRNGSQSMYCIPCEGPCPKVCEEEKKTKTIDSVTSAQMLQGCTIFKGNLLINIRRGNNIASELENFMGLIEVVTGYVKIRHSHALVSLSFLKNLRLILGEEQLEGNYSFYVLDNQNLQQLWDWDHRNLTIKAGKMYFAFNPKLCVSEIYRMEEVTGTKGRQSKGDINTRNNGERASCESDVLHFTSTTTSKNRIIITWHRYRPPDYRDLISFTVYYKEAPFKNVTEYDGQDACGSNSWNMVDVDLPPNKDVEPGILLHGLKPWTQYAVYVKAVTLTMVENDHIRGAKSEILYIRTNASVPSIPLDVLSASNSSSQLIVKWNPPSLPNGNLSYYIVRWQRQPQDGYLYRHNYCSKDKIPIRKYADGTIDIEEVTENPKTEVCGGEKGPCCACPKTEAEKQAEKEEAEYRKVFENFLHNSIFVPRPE
Sequence of Insulin-like growth factor 1 receptor (Homo sapiens) (P08069 741-1367 limits assumed): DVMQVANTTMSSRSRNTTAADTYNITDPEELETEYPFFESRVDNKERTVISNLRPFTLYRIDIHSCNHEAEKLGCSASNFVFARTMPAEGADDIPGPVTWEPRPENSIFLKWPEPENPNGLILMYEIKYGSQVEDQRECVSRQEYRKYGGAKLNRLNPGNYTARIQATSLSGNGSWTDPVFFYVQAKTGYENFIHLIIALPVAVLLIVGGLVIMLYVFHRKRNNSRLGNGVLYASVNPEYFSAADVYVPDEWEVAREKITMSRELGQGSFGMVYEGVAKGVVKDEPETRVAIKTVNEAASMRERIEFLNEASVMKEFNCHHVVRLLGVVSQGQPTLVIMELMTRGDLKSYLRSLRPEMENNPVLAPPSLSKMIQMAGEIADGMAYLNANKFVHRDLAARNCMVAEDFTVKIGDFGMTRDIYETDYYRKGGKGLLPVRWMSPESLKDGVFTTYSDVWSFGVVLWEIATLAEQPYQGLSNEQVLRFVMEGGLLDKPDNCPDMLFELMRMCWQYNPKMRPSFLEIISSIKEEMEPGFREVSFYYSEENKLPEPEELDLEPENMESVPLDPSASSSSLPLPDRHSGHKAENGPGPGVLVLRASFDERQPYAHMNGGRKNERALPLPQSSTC

[8] = molecular target: Glycogen synthase kinase-3 alpha (Homo sapiens) (UniProt P49840); assay: Inhibition of GSK3alpha (unknown origin) at 1 uM by FRET relative to control
[9] = molecular target: G protein-coupled receptor kinase 3 (Homo sapiens) (UniProt P35626); assay: Inhibition of recombinant full length GST-tagged human GRK3 expressed in baculovirus expression system at 1 uM by FRET relative to control; how it was run: as §1
[10] = molecular target: Eukaryotic elongation factor 2 kinase (Homo sapiens) (UniProt O00418); assay: Inhibition of recombinant full length GST-tagged human eEF2K expressed in Escherichia coli at 1 uM by FRET assay relative to control
[11] = molecular target: Mitogen-activated protein kinase 12 (Homo sapiens) (UniProt P53778); assay: Inhibition of recombinant full length His-tagged human p38gamma expressed in baculovirus expression system at 1 uM by FRET assay relative to control
[12] = molecular target: Mitogen-activated protein kinase 13 (Homo sapiens) (UniProt O15264); assay: Inhibition of recombinant full length His-tagged human p38delta expressed in baculovirus expression system at 1 uM by FRET assay relative to control
[13] = molecular target: Serine/threonine-protein kinase Nek6 (Homo sapiens) (UniProt Q9HC98); assay: Inhibition of recombinant GST-tagged human NEK6 catalytic domain expressed in baculovirus expression system at 1 uM by FRET assay relative to control; how it was run: as §2
[14] = molecular target: Serine/threonine-protein kinase 3 (Homo sapiens) (UniProt Q13188); assay: Inhibition of recombinant full length GST-tagged human MST2 expressed in baculovirus at 1 uM by FRET assay relative to control; how it was run: as §1
[15] = molecular target: Ribosomal protein S6 kinase alpha-5 (Homo sapiens) (UniProt O75582); assay: Inhibition of recombinant full length GST-tagged human MSK1 expressed in baculovirus at 1 uM by FRET assay relative to control; how it was run: as §1
[16] = molecular target: Dual specificity mitogen-activated protein kinase kinase 6 (Homo sapiens) (UniProt P52564); assay: Inhibition of recombinant human full length His-tagged MKK6 expressed in baculovirus at 1 uM by FRET assay relative to control
[17] = molecular target: Wee1-like protein kinase (Homo sapiens) (UniProt P30291); assay: Inhibition of recombinant N-terminal full length GST-tagged human WEE1 expressed in baculovirus expression system at 1 uM by FRET assay relative to control; how it was run: as §1
[18] = molecular target: Non-receptor tyrosine-protein kinase TYK2 (Homo sapiens) (UniProt P29597); assay: Inhibition of recombinant N-terminal GST-tagged human TYK2 (833 to 1187 residues) expressed in baculovirus expression system at 1 uM by FRET assay relative to control; how it was run: as §1
Sequence of Non-receptor tyrosine-protein kinase TYK2 (Homo sapiens) (P29597 whole entry, the tested form may be a part): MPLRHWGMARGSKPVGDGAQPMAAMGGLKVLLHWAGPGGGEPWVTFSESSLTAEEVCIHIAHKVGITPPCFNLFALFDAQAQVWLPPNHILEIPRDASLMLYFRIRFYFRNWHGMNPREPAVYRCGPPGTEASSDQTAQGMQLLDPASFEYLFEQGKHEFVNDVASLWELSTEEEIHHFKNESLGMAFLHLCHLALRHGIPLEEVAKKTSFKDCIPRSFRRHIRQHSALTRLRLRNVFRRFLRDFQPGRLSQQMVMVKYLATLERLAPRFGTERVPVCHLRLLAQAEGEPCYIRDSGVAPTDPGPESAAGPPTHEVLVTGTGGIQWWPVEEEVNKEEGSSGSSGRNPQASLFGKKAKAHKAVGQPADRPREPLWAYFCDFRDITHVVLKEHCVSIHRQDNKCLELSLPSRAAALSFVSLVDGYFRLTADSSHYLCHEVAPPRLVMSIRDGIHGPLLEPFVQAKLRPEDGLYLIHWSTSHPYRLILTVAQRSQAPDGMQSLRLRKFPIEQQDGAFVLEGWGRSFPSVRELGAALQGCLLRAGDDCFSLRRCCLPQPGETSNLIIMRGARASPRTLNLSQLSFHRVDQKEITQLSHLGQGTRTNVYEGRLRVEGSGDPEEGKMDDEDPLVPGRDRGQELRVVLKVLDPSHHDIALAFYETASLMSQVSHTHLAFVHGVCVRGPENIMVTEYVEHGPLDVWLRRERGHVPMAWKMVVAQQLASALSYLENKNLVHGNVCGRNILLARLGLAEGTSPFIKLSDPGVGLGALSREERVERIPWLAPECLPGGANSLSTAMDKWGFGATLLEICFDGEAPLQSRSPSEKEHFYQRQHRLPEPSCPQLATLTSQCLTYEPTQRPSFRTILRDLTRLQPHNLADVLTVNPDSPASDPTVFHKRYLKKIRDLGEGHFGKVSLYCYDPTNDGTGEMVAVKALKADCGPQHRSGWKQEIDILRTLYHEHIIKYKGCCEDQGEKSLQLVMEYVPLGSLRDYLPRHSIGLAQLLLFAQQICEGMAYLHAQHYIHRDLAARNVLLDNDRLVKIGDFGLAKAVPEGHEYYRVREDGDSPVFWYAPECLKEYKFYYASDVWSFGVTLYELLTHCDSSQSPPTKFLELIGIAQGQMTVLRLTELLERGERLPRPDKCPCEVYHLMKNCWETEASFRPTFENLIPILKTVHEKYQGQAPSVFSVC

[19] = molecular target: Tyrosine-protein kinase Tec (Homo sapiens) (UniProt P42680); assay: Inhibition of recombinant full length His-tagged human TEC cytoplasmic domain expressed in baculovirus expression system at 1 uM by FRET assay relative to control
[20] = molecular target: Serine/threonine-protein kinase SIK2 (Homo sapiens) (UniProt Q9H0K1); assay: Inhibition of SIK2 (unknown origin) at 1 uM by FRET assay relative to control
[21] = molecular target: Serine/threonine-protein kinase Sgk3 (Homo sapiens) (UniProt Q96BR1); assay: Inhibition of recombinant full length GST-tagged human SGK3 catalytic domain (87 to 496 residues) expressed in baculovirus expression system at 1 uM by FRET assay relative to control; how it was run: as §1
[22] = molecular target: Serine/threonine-protein kinase PLK3 (Homo sapiens) (UniProt Q9H4B4); assay: Inhibition of GST-tagged human PLK3 catalytic domain expressed in baculovirus expression system at 1 uM by FRET assay relative to control
[23] = molecular target: Protein kinase C eta type (Homo sapiens) (UniProt P24723); assay: Inhibition of PKCeta (unknown origin) at 1 uM by FRET assay relative to control
[24] = molecular target: Mitogen-activated protein kinase 9 (Homo sapiens, UniProt P45984); assay: Inhibition of recombinant full length His-tagged human JNK2 ([…]) expressed in baculovirus expression system at by FRET assay
Sequence of Mitogen-activated protein kinase 9 (P45984 whole entry): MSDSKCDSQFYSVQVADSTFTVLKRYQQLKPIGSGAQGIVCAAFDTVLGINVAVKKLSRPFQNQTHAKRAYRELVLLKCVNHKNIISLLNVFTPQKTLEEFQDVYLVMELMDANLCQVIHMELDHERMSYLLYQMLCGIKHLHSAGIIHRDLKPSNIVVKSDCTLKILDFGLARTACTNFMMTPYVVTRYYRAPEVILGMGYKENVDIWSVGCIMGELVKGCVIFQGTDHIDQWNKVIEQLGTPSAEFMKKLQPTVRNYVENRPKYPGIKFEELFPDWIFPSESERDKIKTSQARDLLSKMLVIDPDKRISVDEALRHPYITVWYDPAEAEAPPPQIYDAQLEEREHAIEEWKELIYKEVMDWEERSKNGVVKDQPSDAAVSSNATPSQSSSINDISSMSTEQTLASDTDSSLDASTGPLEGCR

[25] = molecular target: Adrenergic receptor alpha-1 (Homo sapiens) (UniProt P35348+P25100+P35368); assay: Binding affinity to alpha1 adrenergic receptor (unknown origin) at 10 uM relative to control; format: protein assay
How it was run: (§3)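 Broad radioligand-binding and enzyme screening panel covering 42 targets (biogenic amine and neuropeptide receptors, ion channels, neurotransmitter transporters, acetylcholinesterase). Single test concentration of 10 μM. Results expressed as binding relative to control, with a hit defined as >50% of control.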

[26] = species: Homo sapiens; assay: Binding affinity to BZD receptor (unknown origin) at 10 uM relative to control; how it was run: as §3
[27] = molecular target: 5-hydroxytryptamine receptor 2A (Homo sapiens) (UniProt P28223); assay: Binding affinity to 5HT2A receptor (unknown origin) receptor at 10 uM relative to control; how it was run: as §3
Sequence of 5-hydroxytryptamine receptor 2A (Homo sapiens) (P28223 whole entry): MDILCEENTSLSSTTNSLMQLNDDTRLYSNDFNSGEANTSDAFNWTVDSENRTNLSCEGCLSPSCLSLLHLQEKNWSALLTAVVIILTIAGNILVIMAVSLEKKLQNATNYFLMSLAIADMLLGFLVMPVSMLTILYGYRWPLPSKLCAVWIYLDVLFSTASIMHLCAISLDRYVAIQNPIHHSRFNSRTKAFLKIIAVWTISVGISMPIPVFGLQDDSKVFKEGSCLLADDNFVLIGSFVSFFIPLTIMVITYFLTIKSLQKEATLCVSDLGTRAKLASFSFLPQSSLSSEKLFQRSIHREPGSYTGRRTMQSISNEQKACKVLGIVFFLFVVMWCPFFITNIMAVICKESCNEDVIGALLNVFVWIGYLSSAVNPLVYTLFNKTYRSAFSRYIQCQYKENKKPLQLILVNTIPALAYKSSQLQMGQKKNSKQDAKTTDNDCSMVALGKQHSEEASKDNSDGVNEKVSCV

[28] = molecular target: Sodium-dependent noradrenaline transporter (Homo sapiens) (UniProt P23975); assay: Binding affinity to recombinant human norepinephrine transporter at 10 uM relative to control; how it was run: as §3

Sequence of Serine/threonine-protein kinase DCLK2 (Homo sapiens) (Q8N568 whole entry, the tested form may be a part): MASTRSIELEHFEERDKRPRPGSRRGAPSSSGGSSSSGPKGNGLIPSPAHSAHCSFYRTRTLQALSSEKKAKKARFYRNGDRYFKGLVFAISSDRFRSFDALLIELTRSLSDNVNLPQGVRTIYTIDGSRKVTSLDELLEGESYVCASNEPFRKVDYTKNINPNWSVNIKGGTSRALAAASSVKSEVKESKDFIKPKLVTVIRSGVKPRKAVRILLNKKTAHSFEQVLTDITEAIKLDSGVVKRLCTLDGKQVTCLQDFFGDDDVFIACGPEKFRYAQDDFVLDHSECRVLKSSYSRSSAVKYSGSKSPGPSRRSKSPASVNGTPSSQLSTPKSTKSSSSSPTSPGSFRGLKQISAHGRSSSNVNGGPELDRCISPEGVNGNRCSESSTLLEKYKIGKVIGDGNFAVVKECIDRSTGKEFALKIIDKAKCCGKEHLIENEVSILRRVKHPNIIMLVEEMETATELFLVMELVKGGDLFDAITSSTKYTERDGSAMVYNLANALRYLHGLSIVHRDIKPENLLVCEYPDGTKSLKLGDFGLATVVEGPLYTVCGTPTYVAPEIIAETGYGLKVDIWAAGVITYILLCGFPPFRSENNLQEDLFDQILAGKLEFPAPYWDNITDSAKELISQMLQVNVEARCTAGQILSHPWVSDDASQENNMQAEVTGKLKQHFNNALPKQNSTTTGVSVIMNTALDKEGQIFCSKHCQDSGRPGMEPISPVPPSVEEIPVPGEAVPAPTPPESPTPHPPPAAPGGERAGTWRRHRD

Structure (SMILES)	inhibition [1] [%]	inhibition [2] [%]	inhibition [3] [%]	inhibition [4] [%]	inhibition [5] [%]	inhibition [6] [%]	inhibition [7] [%]	inhibition [8] [%]	inhibition [9] [%]	inhibition [10] [%]	inhibition [11] [%]	inhibition [12] [%]	inhibition [13] [%]	inhibition [14] [%]	inhibition [15] [%]	inhibition [16] [%]	inhibition [17] [%]	inhibition [18] [%]	inhibition [19] [%]	inhibition [20] [%]	also measured
CC(C)n1nc(-c2cnc(N)c(OC(F)(F)F)c2)cc1[C@H]1[C@@H]2CN(C3COC3)C[C@@H]21	-1.6	14.3	3.7	-5.3	7.7	10.9	9.3	7.8	-2.3	4.4	7.8	10.5	5.1	10.1	7.2	10.6	4.9	10.7	-1.5	10.8	inhibition [21]: 6.1%; inhibition [22]: -3.8%; inhibition [23]: 1.7%; IC50 [24]: > 10 µM; Activity [25]: > 50%; Activity [26]: > 50%; Activity [27]: > 50%; Activity [28]: > 50%
Nc1ncc(-c2cc([C@H]3[C@@H]4CN(C5COC5)C[C@@H]43)n(CC3CC3)n2)cc1C(F)(F)F	-0.8	3.4	1.8	3.1	0.3	0.8	13.8	0.8	0.5	-5.1	7.8	3.8	0.3	0	1.9	-0.9	7.1	9.3	4.8	18.4	inhibition [21]: -0.1%; inhibition [22]: 0.6%; inhibition [23]: -3.9%; IC50 [24]: > 10 µM; Activity [25]: > 50%; Activity [26]: > 50%; Activity [27]: > 50%; Activity [28]: > 50%
